According to ChEMBL document CHEMBL4610035, “Synthesis and biological evaluation of novel 3-benzylcoumarin-imidazolium salts” (Bioorg Med Chem Lett, 2020):

Legend:
A549 = assay: Antiproliferative activity against human A549 cells assessed as growth inhibition incubated up to 4 days by MTS assay; type: functional, cell-based; conditions: A549, 96 h
In short: (§1)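 Five human tumour cell lines were assayed by MTS. IC50 is the compound concentration that cuts optical density of treated cells by 50% relative to untreated cells. Mean of three independent determinations.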

SMMC-7721 [1] = assay: Antiproliferative activity against human SMMC7721 cells assessed as growth inhibition incubated up to 4 days by MTS assay; type: functional, cell-based; conditions: SMMC-7721, 96 h; in short: as §1
SW480 [2] = assay: Antiproliferative activity against human SW480 cells assessed as growth inhibition incubated up to 4 days by MTS assay; type: functional, cell-based; conditions: SW480, 96 h; in short: as §1
HL-60 = assay: Antiproliferative activity against human HL60 cells assessed as growth inhibition incubated up to 4 days by MTS assay; type: functional, cell-based; conditions: HL-60, 96 h; in short: as §1
MCF7 [3] = assay: Antiproliferative activity against human MCF7 cells assessed as growth inhibition incubated up to 4 days by MTS assay; type: functional, cell-based; conditions: MCF7, 96 h; in short: as §1
SMMC-7721 [4] = assay: Induction of apoptosis in human SMMC7721 cells assessed as late apoptotic cells at 8 uM after 48 hrs by Annexin-V/PI-staining based flow cytometry (reference value: 0.649%); type: functional
SMMC-7721 [5] = assay: Induction of apoptosis in human SMMC7721 cells assessed as early apoptotic cells at 2 uM after 48 hrs by Annexin-V/PI-staining based flow cytometry (reference value: 1.25%); type: functional
SMMC-7721 [6] = assay: Induction of cell cycle arrest in human SMMC7721 cells assessed as accumulation at G0/G1 phase at 4 uM after 24 hrs by propidium iodide staining based flow cytometric analysis (reference value: 63.71 +/- 0.31%); type: functional
SMMC-7721 [7] = assay: Induction of apoptosis in human SMMC7721 cells assessed as early apoptotic cells at 4 uM after 48 hrs by Annexin-V/PI-staining based flow cytometry (reference value: 1.25%); type: functional
SMMC-7721 [8] = assay: Induction of cell cycle arrest in human SMMC7721 cells assessed as accumulation at G2/M phase at 8 uM after 24 hrs by propidium iodide staining based flow cytometric analysis (reference value: 6.70 +/- 0.63%); type: functional
SMMC-7721 [9] = assay: Induction of apoptosis in human SMMC7721 cells assessed as viable cells at 2 uM after 48 hrs by Annexin-V/PI-staining based flow cytometry (reference value: 96.9%); type: functional; conditions: SMMC-7721, 48 h, read-out: Activity
SMMC-7721 [10] = assay: Induction of cell cycle arrest in human SMMC7721 cells assessed as accumulation at S phase at 4 uM after 24 hrs by propidium iodide staining based flow cytometric analysis (reference value: 23.26 +/- 0.57%); type: functional
SMMC-7721 [11] = assay: Induction of cell cycle arrest in human SMMC7721 cells assessed as accumulation at G0/G1 phase at 8 uM after 24 hrs by propidium iodide staining based flow cytometric analysis (reference value: 63.71 +/- 0.31%); type: functional
SMMC-7721 [12] = assay: Induction of cell cycle arrest in human SMMC7721 cells assessed as accumulation at sub-G1 phase at 4 uM after 24 hrs by propidium iodide staining based flow cytometric analysis (reference value: 3.173 +/- 0.26%); type: functional
SMMC-7721 [13] = assay: Induction of cell cycle arrest in human SMMC7721 cells assessed as accumulation at sub-G1 phase at 8 uM after 24 hrs by propidium iodide staining based flow cytometric analysis (reference value: 3.173 +/- 0.26%); type: functional
SMMC-7721 [14] = assay: Induction of cell cycle arrest in human SMMC7721 cells assessed as accumulation at S phase at 2 uM after 24 hrs by propidium iodide staining based flow cytometric analysis (reference value: 23.26 +/- 0.57%); type: functional
SMMC-7721 [15] = assay: Induction of apoptosis in human SMMC7721 cells assessed as early apoptotic cells at 8 uM after 48 hrs by Annexin-V/PI-staining based flow cytometry (reference value: 1.25%); type: functional
SMMC-7721 [16] = assay: Induction of apoptosis in human SMMC7721 cells assessed as necrotic cells at 8 uM after 48 hrs by Annexin-V/PI-staining based flow cytometry (reference value: 1.24%); type: functional
SMMC-7721 [17] = assay: Induction of cell cycle arrest in human SMMC7721 cells assessed as accumulation at G2/M phase at 2 uM after 24 hrs by propidium iodide staining based flow cytometric analysis (reference value: 6.70 +/- 0.63%); type: functional
SMMC-7721 [18] = assay: Induction of cell cycle arrest in human SMMC7721 cells assessed as accumulation at S phase at 8 uM after 24 hrs by propidium iodide staining based flow cytometric analysis (reference value: 23.26 +/- 0.57%); type: functional
SMMC-7721 [19] = assay: Induction of cell cycle arrest in human SMMC7721 cells assessed as accumulation at sub-G1 phase at 2 uM after 24 hrs by propidium iodide staining based flow cytometric analysis (reference value: 3.173 +/- 0.26%); type: functional
SMMC-7721 [20] = assay: Induction of apoptosis in human SMMC7721 cells assessed as necrotic cells at 2 uM after 48 hrs by Annexin-V/PI-staining based flow cytometry (reference value: 1.24%); type: functional
SMMC-7721 [21] = assay: Induction of apoptosis in human SMMC7721 cells assessed as viable cells at 8 uM after 48 hrs by Annexin-V/PI-staining based flow cytometry (reference value: 96.9%); type: functional; conditions: SMMC-7721, 48 h, read-out: Activity
SMMC-7721 [22] = assay: Induction of apoptosis in human SMMC7721 cells assessed as necrotic cells at 4 uM after 48 hrs by Annexin-V/PI-staining based flow cytometry (reference value: 1.24%); type: functional
SMMC-7721 [23] = assay: Induction of apoptosis in human SMMC7721 cells assessed as late apoptotic cells at 2 uM after 48 hrs by Annexin-V/PI-staining based flow cytometry (reference value: 0.649%); type: functional
SMMC-7721 [24] = assay: Induction of cell cycle arrest in human SMMC7721 cells assessed as accumulation at G0/G1 phase at 2 uM after 24 hrs by propidium iodide staining based flow cytometric analysis (reference value: 63.71 +/- 0.31%); type: functional
SMMC-7721 [25] = assay: Induction of apoptosis in human SMMC7721 cells assessed as viable cells at 4 uM after 48 hrs by Annexin-V/PI-staining based flow cytometry (reference value: 96.9%); type: functional; conditions: SMMC-7721, 48 h, read-out: Activity
SMMC-7721 [26] = assay: Induction of cell cycle arrest in human SMMC7721 cells assessed as accumulation at G2/M phase at 4 uM after 24 hrs by propidium iodide staining based flow cytometric analysis (reference value: 6.70 +/- 0.63%); type: functional
SMMC-7721 [27] = assay: Induction of apoptosis in human SMMC7721 cells assessed as late apoptotic cells at 4 uM after 48 hrs by Annexin-V/PI-staining based flow cytometry (reference value: 0.649%); type: functional
MCF7 [28] = assay: Potency index, ratio of cisplatin IC50 to compound IC50 for antiproliferative activity against human MCF7 cells assessed as growth inhibition; type: functional
SW480 [29] = assay: Potency index, ratio of cisplatin IC50 to compound IC50 for antiproliferative activity against human SW480 cells assessed as growth inhibition; type: functional

Structure (SMILES): Cc1cc2c(cc1C)[n+](CC(=O)c1ccc(C(F)(F)F)cc1)cn2C(c1ccccc1)c1cc2ccccc2oc1=O (centres undefined)
- IC50 (A549): 11.7 µM
- IC50 (SMMC-7721 [1]): 9.5 µM
- IC50 (SW480 [2]): 8190 nM
- IC50 (HL-60): 8810 nM
- IC50 (MCF7 [3]): 6610 nM

Structure (SMILES): Cc1cc2c(cc1C)[n+](CC(=O)c1ccc3ccccc3c1)cn2C(c1ccccc1)c1cc2ccccc2oc1=O.[Br-] (centres undefined)
- Activity (SMMC-7721 [4]): 11.2%
- Activity (SMMC-7721 [5]): 1.3%
- IC50 (A549): 4.51 µM
- Activity (SMMC-7721 [6]): 67.69%
- Activity (SMMC-7721 [7]): 4.82%
- Activity (SMMC-7721 [8]): 9.68%
- viability at 2 µM (SMMC-7721 [9]): 96.4%
- Activity (SMMC-7721 [10]): 22.47%
- Activity (SMMC-7721 [11]): 70.88%
- Activity (SMMC-7721 [12]): 5.16%
- Activity (SMMC-7721 [13]): 2.54%
- Activity (SMMC-7721 [14]): 21.82%
- Activity (SMMC-7721 [15]): 25.6%
- Activity (SMMC-7721 [16]): 2.27%
- Activity (SMMC-7721 [17]): 6.92%
- Activity (SMMC-7721 [18]): 16.42%
- Activity (SMMC-7721 [19]): 3.25%
- Activity (SMMC-7721 [20]): 1.58%
- viability at 8 µM (SMMC-7721 [21]): 60.9%
- IC50 (SMMC-7721 [1]): 3.77 µM
- IC50 (SW480 [2]): 2320 nM
- Activity (SMMC-7721 [22]): 0.541%
- Activity (SMMC-7721 [23]): 0.698%
- IC50 (HL-60): 2070 nM
- Activity (SMMC-7721 [24]): 65.02%
- viability at 4 µM (SMMC-7721 [25]): 93.2%
- IC50 (MCF7 [3]): 2040 nM
- Activity (SMMC-7721 [26]): 7.59%
- Activity (SMMC-7721 [27]): 1.39%

Structure (SMILES): Cc1n(C(c2ccccc2)c2cc3ccccc3oc2=O)c2ccccc2[n+]1CC(=O)c1ccc2ccccc2c1 (centres undefined)
- IC50 (A549): 15.8 µM
- IC50 (SMMC-7721 [1]): 11.4 µM
- IC50 (SW480 [2]): 6020 nM
- IC50 (HL-60): 8340 nM
- IC50 (MCF7 [3]): 2810 nM

Structure (SMILES): Cc1cc2c(cc1C)[n+](CC(=O)c1ccccc1)cn2C(c1ccccc1)c1cc2ccccc2oc1=O (centres undefined)
- IC50 (A549): 12.4 µM
- IC50 (SMMC-7721 [1]): 7.17 µM
- IC50 (SW480 [2]): 1240 nM
- IC50 (HL-60): 4810 nM
- IC50 (MCF7 [3]): 4170 nM

Structure (SMILES): O=C(C[n+]1cn(C(c2ccccc2)c2cc3ccccc3oc2=O)c2ccccc21)c1ccc(-c2ccccc2)cc1.[Br-] (centres undefined)
- IC50 (A549): 7.47 µM
- Ratio IC50 (MCF7 [28]): 10.2
- Ratio IC50 (SW480 [29]): 4.9
- IC50 (SMMC-7721 [1]): 4.7 µM
- IC50 (SW480 [2]): 1630 nM
- IC50 (HL-60): 2910 nM
- IC50 (MCF7 [3]): 960 nM

Structure (SMILES): Cc1n(C(c2ccccc2)c2cc3ccccc3oc2=O)c2ccccc2[n+]1CC(=O)c1ccc(-c2ccccc2)cc1 (centres undefined)
- IC50 (A549): 5.1 µM
- IC50 (SMMC-7721 [1]): 5.05 µM
- IC50 (SW480 [2]): 2880 nM
- IC50 (HL-60): 2770 nM
- IC50 (MCF7 [3]): 2860 nM

Structure (SMILES): Cc1cc2c(cc1C)[n+](CC(=O)c1ccc(Br)cc1)cn2C(c1ccccc1)c1cc2ccccc2oc1=O.[Br-] (centres undefined)
- IC50 (A549): 4.89 µM
- Ratio IC50 (SW480 [29]): 40
- IC50 (SMMC-7721 [1]): 4.19 µM
- IC50 (SW480 [2]): 200 nM
- IC50 (HL-60): 2450 nM
- IC50 (MCF7 [3]): 2290 nM

Structure (SMILES): COc1ccc(C(=O)C[n+]2cn(C(c3ccccc3)c3cc4ccccc4oc3=O)c3cc(C)c(C)cc32)cc1.[Br-] (centres undefined)
- IC50 (A549): 5.65 µM
- Ratio IC50 (MCF7 [28]): 6.2
- Ratio IC50 (SW480 [29]): 22.2
- IC50 (SMMC-7721 [1]): 4.72 µM
- IC50 (SW480 [2]): 360 nM
- IC50 (HL-60): 1550 nM
- IC50 (MCF7 [3]): 1580 nM

Structure (SMILES): Cc1cc2c(cc1C)[n+](CC(=O)c1ccc(-c3ccccc3)cc1)cn2C(c1ccccc1)c1cc2ccccc2oc1=O (centres undefined)
- IC50 (A549): 2.14 µM
- IC50 (SMMC-7721 [1]): 1.91 µM
- IC50 (SW480 [2]): 8030 nM
- IC50 (HL-60): 2070 nM
- IC50 (MCF7 [3]): 1660 nM
